Reference: ChEMBL document CHEMBL4732173, “Easily accessed nitroquinolones exhibiting potent and selective anti-tubercular activity” (Eur J Med Chem, 2021)

Experiments:
[1] = Solubility of the compound in screening media; assay type: physicochemical
[2] = Solubility of the compound in DMSO; assay type: physicochemical
Mycobacterium ulcerans = experiment: Antibacterial activity against Mycobacterium ulcerans assessed as bacterial metabolic acativity at 10 ug/ml incubated for 8 days followed by addition of Alamar blue for 3 days by Alamar blue dye based fluorescence analysis; assay type: functional; conditions: dose 10 µg/ml; time 8 day
Procedure, shortened: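 Tested in triplicate. Remaining metabolic activity (%PC) was calculated as blank-corrected fluorescence of each treated well divided by that of the untreated control.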

SMILES | solubility [1] | solubility [2] | Activity (Mycobacterium ulcerans) [%]
O=C(NO)c1cn(Cc2cccc(F)c2)c2ccc([N+](=O)[O-])cc2c1=O | Soluble | Insoluble | 
CCOC(=O)c1c[nH]c2c(C(F)(F)F)cc([N+](=O)[O-])cc2c1=O | Soluble | Insoluble | >90
O=C(NCCNCCO)c1cn(Cc2ccc(F)cc2)c2ccc([N+](=O)[O-])cc2c1=O | Soluble | Insoluble | >90
O=C(NCCN1CCOCC1)c1cn(Cc2cccc(Cl)c2)c2ccc([N+](=O)[O-])cc2c1=O | Soluble | Insoluble | 
O=C(NCCOCCO)c1cn(Cc2cccc(Cl)c2)c2ccc([N+](=O)[O-])cc2c1=O | Soluble | Insoluble | 
N#Cc1cccc(Cn2cc(C(=O)O)c(=O)c3cc([N+](=O)[O-])ccc32)c1 | Soluble | Insoluble | 
O=C(NCCOCCO)c1cn(Cc2ccc(F)cc2)c2ccc([N+](=O)[O-])cc2c1=O | Soluble | Insoluble | >90
N#Cc1cccc(Cn2cc(C(=O)NCCNCCO)c(=O)c3cc([N+](=O)[O-])ccc32)c1 | Soluble | Insoluble | >90
O=C(NCCOCCO)c1cn(Cc2cccc(F)c2)c2ccc([N+](=O)[O-])cc2c1=O | Soluble | Insoluble | 
COCCNC(=O)c1cn(Cc2cccc(F)c2)c2ccc([N+](=O)[O-])cc2c1=O | Soluble | Insoluble | 
O=C(NCCN1CCOCC1)c1cn(Cc2cccc(Br)c2)c2ccc([N+](=O)[O-])cc2c1=O | Soluble | Insoluble | 
N#Cc1cccc(Cn2cc(C(=O)NCCOCCO)c(=O)c3cc([N+](=O)[O-])ccc32)c1 | Soluble | Insoluble | 
N#Cc1ccc(Cn2cc(C(=O)NCCNCCO)c(=O)c3cc([N+](=O)[O-])ccc32)cc1 | Soluble | Insoluble | 
N#Cc1ccc(Cn2cc(C(=O)NCCOCCO)c(=O)c3cc([N+](=O)[O-])ccc32)cc1 | Soluble | Insoluble | 
COCCNC(=O)c1cn(Cc2ccc(C#N)cc2)c2ccc([N+](=O)[O-])cc2c1=O | Soluble | Insoluble | 
O=C(NCCN1CCOCC1)c1cn(Cc2cccc(F)c2)c2ccc([N+](=O)[O-])cc2c1=O | Soluble | Insoluble | 
COCCNC(=O)c1cn(Cc2cccc(C#N)c2)c2ccc([N+](=O)[O-])cc2c1=O | Soluble | Insoluble | 
O=C(NCCNCCO)c1cn(Cc2cccc(F)c2)c2ccc([N+](=O)[O-])cc2c1=O | Soluble | Insoluble | >90
COCCNC(=O)c1cn(Cc2ccc(F)cc2)c2ccc([N+](=O)[O-])cc2c1=O | Soluble | Insoluble | >90
O=C(NO)c1cn(Cc2cccc(Br)c2)c2ccc([N+](=O)[O-])cc2c1=O | Soluble | Insoluble | 
COCCNC(=O)c1cn(Cc2cccc(Cl)c2)c2ccc([N+](=O)[O-])cc2c1=O | Soluble | Insoluble | >90
N#Cc1cccc(Cn2cc(C(=O)NO)c(=O)c3cc([N+](=O)[O-])ccc32)c1 | Soluble | Insoluble | 
O=C(NO)c1cn(Cc2cccc(Cl)c2)c2ccc([N+](=O)[O-])cc2c1=O | Soluble | Insoluble | 
